The record followed here is PMC6850587 (Neurogastroenterology and Motility, 2019).

A value given as a limit tells only on which side of the number the result lay.

For assay [1], the target named is T1, recombinant human δ-opioid receptor (Homo sapiens, UniProt P41143). In words: radioligand displacement, [3H]-DADLE. The class given is binding.
Assay [2] deals with T2, rat recombinant δ-opioid receptor (Rattus norvegicus, UniProt P33533). The assay can be described thus: radioligand displacement, [3H]-DADLE. Format: binding. In short, it runs like this:
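δ-Opioid receptor sites labelled with [³H]-DADLE and displaced by test compound. The IC₅₀ is the concentration inhibiting 50% of specific binding. Ki = IC₅₀/(1 + L/Kd), where L is the radioligand concentration and the radioligand Kd comes from Scatchard plot analysis. Duplicate measurements in two or three independent experiments; data where fitting failed were excluded.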
For orientation: Displacement assays read how much labelled ligand stays bound in the presence of the test substance.

For assay [3], the target named is T2, rat recombinant δ-opioid receptor. The assay can be described thus: […]-GTPγS binding functional assay. The class given is biochemical. To be noted: antagonist mode, against agonist. On the technique in general: GTPγS resists hydrolysis and so accumulates on activated G proteins.
The target in assay [4] is T3, recombinant human μ-opioid receptor (Homo sapiens, UniProt P35372). In words: radioligand displacement, [3H]-DAMGO. Format: binding.
T3 sequence (P35372 whole entry): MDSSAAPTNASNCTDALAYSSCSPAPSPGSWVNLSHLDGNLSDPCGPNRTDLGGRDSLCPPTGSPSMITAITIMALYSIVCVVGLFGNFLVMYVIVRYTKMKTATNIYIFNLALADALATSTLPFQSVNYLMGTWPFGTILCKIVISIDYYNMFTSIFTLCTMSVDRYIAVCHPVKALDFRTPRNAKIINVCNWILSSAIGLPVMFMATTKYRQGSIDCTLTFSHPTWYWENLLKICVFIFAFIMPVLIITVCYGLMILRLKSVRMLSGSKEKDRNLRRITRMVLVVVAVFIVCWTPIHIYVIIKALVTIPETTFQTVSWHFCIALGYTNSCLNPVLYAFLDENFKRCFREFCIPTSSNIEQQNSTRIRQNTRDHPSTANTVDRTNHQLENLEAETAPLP
The target of assay [5] is T4, recombinant human κ-opioid receptor (Homo sapiens, UniProt P41145). In words: […]-GTPγS binding functional assay. Format: biochemical. The following applies: antagonist mode, against agonist.
T4 sequence (P41145 whole entry): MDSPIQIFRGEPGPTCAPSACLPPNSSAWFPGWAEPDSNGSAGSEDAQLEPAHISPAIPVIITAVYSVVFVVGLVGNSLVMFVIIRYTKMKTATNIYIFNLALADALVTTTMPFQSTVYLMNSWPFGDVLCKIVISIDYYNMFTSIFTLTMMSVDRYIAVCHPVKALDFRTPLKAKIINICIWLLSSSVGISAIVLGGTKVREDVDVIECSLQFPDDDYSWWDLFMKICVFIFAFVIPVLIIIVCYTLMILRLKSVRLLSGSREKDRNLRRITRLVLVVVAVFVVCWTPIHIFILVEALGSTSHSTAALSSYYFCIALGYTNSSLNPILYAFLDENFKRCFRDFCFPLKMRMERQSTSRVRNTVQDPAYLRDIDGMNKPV
The target of assay [6] is T1, recombinant human δ-opioid receptor. The assay can be described thus: […]-GTPγS binding functional assay. Format: biochemical.
Assay [7] concerns the target T3, recombinant human μ-opioid receptor. In words: […]-GTPγS binding functional assay. The class given is biochemical. To be noted: antagonist mode, against agonist.
Assay [8] has as its target T4, recombinant human κ-opioid receptor. In words: […]-GTPγS binding functional assay. The class given is biochemical.
Assay [9] deals with T5, rat recombinant μ-opioid receptor (Rattus norvegicus, UniProt P33535). In words: radioligand displacement, [3H]-DAMGO. The class given is binding.
T5 sequence (P33535 whole entry): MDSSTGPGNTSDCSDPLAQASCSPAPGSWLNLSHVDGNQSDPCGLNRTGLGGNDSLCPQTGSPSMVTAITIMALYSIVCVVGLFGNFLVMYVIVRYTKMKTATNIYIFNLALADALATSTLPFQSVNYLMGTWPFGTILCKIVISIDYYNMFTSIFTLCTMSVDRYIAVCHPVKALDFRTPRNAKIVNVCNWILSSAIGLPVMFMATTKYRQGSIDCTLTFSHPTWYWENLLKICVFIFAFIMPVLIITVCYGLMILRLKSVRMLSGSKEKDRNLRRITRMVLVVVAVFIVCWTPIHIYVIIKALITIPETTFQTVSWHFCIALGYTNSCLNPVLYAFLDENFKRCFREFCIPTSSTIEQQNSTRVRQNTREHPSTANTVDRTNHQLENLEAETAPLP
In assay [10] the target is T4, recombinant human κ-opioid receptor. In words: radioligand displacement, [3H]-U-69, […]. The class given is binding.
The target in assay [11] is T6, rat recombinant κ-opioid receptor (Rattus norvegicus, UniProt P34975). The assay can be described thus: […]-GTPγS binding functional assay. Format: biochemical. To be noted: antagonist mode, against agonist.
T6 sequence (P34975 whole entry): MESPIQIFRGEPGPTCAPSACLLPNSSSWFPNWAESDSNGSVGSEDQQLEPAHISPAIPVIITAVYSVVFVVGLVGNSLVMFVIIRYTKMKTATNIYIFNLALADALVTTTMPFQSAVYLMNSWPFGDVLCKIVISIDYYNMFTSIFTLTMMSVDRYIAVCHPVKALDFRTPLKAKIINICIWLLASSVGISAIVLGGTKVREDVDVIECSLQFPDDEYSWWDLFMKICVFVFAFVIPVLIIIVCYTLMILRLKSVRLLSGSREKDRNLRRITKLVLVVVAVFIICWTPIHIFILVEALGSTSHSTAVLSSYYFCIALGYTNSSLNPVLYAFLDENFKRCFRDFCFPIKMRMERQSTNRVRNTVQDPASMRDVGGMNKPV
In assay [12] the target is T5, rat recombinant μ-opioid receptor. In words: […]-GTPγS binding functional assay. Format: biochemical.
For assay [13], the target named is T6, rat recombinant κ-opioid receptor. In words: […]-GTPγS binding functional assay. Format: biochemical.
The target of assay [14] is T1, recombinant human δ-opioid receptor. The assay can be described thus: […]-GTPγS binding functional assay. Format: biochemical. The following applies: antagonist mode, against agonist.
Assay [15] deals with T6, rat recombinant κ-opioid receptor. In words: […]-GTPγS binding functional assay. The class given is biochemical. The source holds these as a separate data set.
The target in assay [16] is T3, recombinant human μ-opioid receptor. In words: […]-GTPγS binding functional assay. Format: biochemical.
The target in assay [17] is T5, rat recombinant μ-opioid receptor. In words: […]-GTPγS binding functional assay. Format: biochemical. The following applies: antagonist mode, against agonist.
Assay [18] has as its target T2, rat recombinant δ-opioid receptor. In words: […]-GTPγS binding functional assay. Format: biochemical.

T2 sequence (P33533 whole entry): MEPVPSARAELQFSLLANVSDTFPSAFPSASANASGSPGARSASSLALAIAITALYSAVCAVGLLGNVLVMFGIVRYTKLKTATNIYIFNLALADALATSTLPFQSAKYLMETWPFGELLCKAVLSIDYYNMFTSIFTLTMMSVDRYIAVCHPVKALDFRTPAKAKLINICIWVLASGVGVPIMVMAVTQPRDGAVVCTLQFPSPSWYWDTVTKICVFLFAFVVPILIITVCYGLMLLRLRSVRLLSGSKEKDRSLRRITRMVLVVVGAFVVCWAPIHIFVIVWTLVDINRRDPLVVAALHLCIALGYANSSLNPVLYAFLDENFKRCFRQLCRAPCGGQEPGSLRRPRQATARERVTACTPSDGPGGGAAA
T1 sequence (P41143 whole entry): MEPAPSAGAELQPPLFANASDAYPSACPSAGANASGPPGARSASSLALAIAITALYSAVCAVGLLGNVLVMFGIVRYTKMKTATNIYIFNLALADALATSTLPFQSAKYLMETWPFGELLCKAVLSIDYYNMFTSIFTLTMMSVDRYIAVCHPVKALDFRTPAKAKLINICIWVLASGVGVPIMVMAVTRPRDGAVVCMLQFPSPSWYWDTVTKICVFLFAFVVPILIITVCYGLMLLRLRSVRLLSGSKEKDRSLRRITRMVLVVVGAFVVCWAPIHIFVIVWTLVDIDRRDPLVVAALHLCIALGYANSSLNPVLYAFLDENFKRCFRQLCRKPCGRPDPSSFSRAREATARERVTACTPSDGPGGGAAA

What is called Ki is the dissociation constant of the complex between target and ligand, obtained from inhibition or displacement. Usually EC50 stands for the concentration needed to bring the measured effect to its halfway point. Broadly, the IC50 is the concentration needed to halve the response being measured. Turning to `CC(C)(NC(=O)C1=C(O)[C@@H]2Oc3c(O)ccc4c3[C@@]23CCN(CC2CC2)[C@H](C4)[C@]3(O)C1)c1nc(-c2ccccc2)no1` [naldemedine], the Ki in assay [1] stood at 0.43 ± 0.08 nM; in assay [2], 0.96 ± 0.06 nM; in assay [4] it was 0.34 ± 0.03 nM; in assay [9] it was 1.4 ± 0.24 nM; in [10], 0.94 nM. The “Antagonist activity (nmol L^-1) / δ” value came out at 0.22 ± 0.02 nmol/L in assay [3] and 0.27 ± 0.03 nmol/L in assay [14]. Also, the “Antagonist activity (nmol L^-1) / κ” value in assay [5] stood at 0.44 nmol/L; in assay [11], 0.49 ± 0.02 nmol/L. Further, the EC50 in assay [6], in [8], in assay [12], in assay [13], in [16] and in assay [18] was > 10000 nM each time. For the same molecule, the entries for the “Antagonist activity (nmol L^-1) / μ” value in [7] and in assay [17] were 0.50 ± 0.05 nmol/L and 0.56 ± 0.02 nmol/L, respectively. The IC50 in [15] was determined as 12.2 ± 0.57 nM.
